Experimental data taken from publication PMC4823774 (Bioorganic & medicinal chemistry letters, 2016).

Columns and labels:
human mGlu1 = human mGlu1 (Homo sapiens, UniProt Q13255); experiment: Calcium mobilization mGlu1 PAM assay; type: cell-based
Outline: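 Tetracycline-inducible human mGlu1 T-REx-293 cells, induced overnight at 80,000 cells/well with 50 ng/mL tetracycline. Loaded with 1.15 μM Fluo-4 AM in HBSS/20 mM HEPES/2.5 mM probenecid, 45 min, 37 °C. Half-log dilutions or DMSO preincubated 2.5 min, then EC20 glutamate for 1 min. ECmax glutamate on vehicle wells. Peak minus pre-agonist basal fluorescence; concentration-response curve fitting.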

CNS penetration = details: in vivo
[1] = Human liver microsome stability and intrinsic clearance; type: in vitro ADME; details: for stability in human liver microsomes: in words
[2] = Rat liver microsome stability and intrinsic clearance; type: in vitro ADME; details: for stability in rat liver microsomes: in words
[3] = Rat brain homogenate binding; type: in vitro ADME
Human plasma stability = type: in vitro ADME
CYP = CYP profile; type: in vitro ADME
Rat plasma stability = type: in vitro ADME
[4] = Clearance in in vitro DMPK assays, species not stated; type: in vitro ADME

human mGlu1, sequence (Q13255 19-1194): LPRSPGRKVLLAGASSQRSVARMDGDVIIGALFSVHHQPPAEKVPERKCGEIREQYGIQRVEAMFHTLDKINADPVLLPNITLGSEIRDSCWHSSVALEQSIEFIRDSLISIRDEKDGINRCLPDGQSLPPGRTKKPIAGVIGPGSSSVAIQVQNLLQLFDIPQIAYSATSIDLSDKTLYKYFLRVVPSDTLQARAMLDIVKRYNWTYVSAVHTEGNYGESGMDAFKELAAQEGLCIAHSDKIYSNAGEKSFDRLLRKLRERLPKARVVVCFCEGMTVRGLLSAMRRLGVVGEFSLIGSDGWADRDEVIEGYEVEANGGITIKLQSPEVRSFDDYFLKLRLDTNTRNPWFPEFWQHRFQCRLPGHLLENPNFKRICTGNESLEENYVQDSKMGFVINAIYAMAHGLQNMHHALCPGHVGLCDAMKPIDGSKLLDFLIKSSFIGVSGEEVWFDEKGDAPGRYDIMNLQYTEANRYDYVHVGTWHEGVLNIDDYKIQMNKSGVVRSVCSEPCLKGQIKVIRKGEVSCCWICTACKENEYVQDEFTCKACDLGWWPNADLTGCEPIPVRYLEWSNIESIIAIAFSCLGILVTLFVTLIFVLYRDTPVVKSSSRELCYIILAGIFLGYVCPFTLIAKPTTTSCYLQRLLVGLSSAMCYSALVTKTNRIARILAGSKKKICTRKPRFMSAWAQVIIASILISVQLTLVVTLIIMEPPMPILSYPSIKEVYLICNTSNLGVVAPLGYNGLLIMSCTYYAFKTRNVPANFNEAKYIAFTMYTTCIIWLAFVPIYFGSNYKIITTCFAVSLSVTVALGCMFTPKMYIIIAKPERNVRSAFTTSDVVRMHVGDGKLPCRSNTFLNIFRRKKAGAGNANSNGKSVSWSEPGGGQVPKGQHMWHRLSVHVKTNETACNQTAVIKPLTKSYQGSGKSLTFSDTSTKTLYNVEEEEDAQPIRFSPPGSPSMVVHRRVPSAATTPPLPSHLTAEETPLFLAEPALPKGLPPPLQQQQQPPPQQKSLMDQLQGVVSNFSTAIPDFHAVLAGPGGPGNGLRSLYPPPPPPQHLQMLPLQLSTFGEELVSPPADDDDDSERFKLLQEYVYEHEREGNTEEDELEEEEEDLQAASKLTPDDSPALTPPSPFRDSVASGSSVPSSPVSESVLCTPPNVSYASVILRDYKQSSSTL

Compound: Cc1ccoc1C(=O)Nc1ccc(N2C(=O)[C@H]3CCCC[C@H]3C2=O)c(Cl)c1 [20a]
- mGlu1 PAM activity (in words) (human mGlu1): inactive

Compound: Cc1ccoc1C(=O)Nc1ccc(N2C(=O)[C@@H]3CCCC[C@H]3C2=O)c(Cl)c1 [20b]
- mGlu1 PAM activity (in words) (human mGlu1): inactive

Compound: Cc1ccoc1C(=O)Nc1ccc(NC(=O)c2ccccc2C(=O)O)c(Cl)c1 [20c]
- CNS penetration (in words) (CNS penetration): not CNS penetrant

Compound: Cc1ccoc1C(=O)Nc1ccc(N2Cc3ccccc3C2=O)c(Cl)c1 [20e]
- mGlu1 PAM activity (in words) (human mGlu1): active
- stability in human liver microsomes [1]: complete stability
- stability in rat liver microsomes [2]: complete stability

Compound: Cc1ccoc1C(=O)Nc1ccc(N2Cc3ccccc3C2)c(Cl)c1 [20f]
- mGlu1 PAM activity (in words) (human mGlu1): active

Compound: Cc1ccoc1C(=O)Nc1ccc(N2C(=O)Cc3ccccc32)c(Cl)c1 [20g]
- mGlu1 PAM activity (in words) (human mGlu1): inactive

Compound: Cc1ccoc1C(=O)Nc1ccc(N2CCc3ccccc32)c(Cl)c1 [20h]
- mGlu1 PAM activity (in words) (human mGlu1): active

Compound: Cc1ccoc1C(=O)Nc1ccc(N2Cc3c(Cl)cccc3C2=O)c(Cl)c1 [21a, N-(3-chloro-4-(4-chloro-1-oxoisoindolin-2-yl)phenyl)-3-methylfuran-2-carboxamide]
- CLp (In vivo rat PK): 11.1 mL/min/kg
- mGlu1 pEC50 (±SEM) (human mGlu1; calcium mobilization, n=3 in triplicate, tables): 6.75±0.07
- brain homogenate binding [3]: > 99%
- stability in human liver microsomes [1]: hydrolytically stable
- CLhep predicted ([1]; liver microsomes): 8.53 mL/min/kg
- stability in rat liver microsomes [2]: hydrolytically stable
- CLhep predicted ([2]; liver microsomes): 54.1 mL/min/kg

Compound: Cc1ccoc1C(=O)Nc1ccc(N2Cc3c(Cl)cccc3C2=O)cc1F [22h]
- EC50 (human mGlu1): ~1000 nM

Compound: Cc1cccnc1C(=O)Nc1ccc(N2Cc3c(Cl)cccc3C2=O)c(Cl)c1 [22k]
- EC50 (human mGlu1): ~1000 nM

Compound: Cc1ccoc1C(=O)Nc1ccc(N2C(=O)Cc3ccccc3C2=O)c(Cl)c1 [compound 17]
- stability in human plasma (Human plasma stability): unstable
- CYP profile (in words) (CYP): clean CYP profile
- stability in rat plasma (Rat plasma stability): unstable

Compound: Cc1ccoc1C(=O)Nc1ccc(N2C(=O)CCc3ccccc32)c(Cl)c1 [compound 19]
- stability in human plasma (Human plasma stability): stable
- stability in rat plasma (Rat plasma stability): stable
- clearance (in words) [4]: supprahepatic
